By IC50 is commonly meant the concentration needed to halve the response being measured.

Each structure is given as a SMILES string. Calls of active or inactive are those of the source. The rule behind the calls is not given here.

Data on eleven compounds can be found in ChEMBL document CHEMBL1811759, “Synthesis and topoisomerase I inhibitory activity of a novel diazaindeno[2,1-b]phenanthrene analogue of Lamellarin D” (Bioorg Med Chem, 2011).

The subject of assay [1] is NCI-H460. As to the kind of experiment: Antiproliferative activity against human NCI-H460 cells after 1 hr by coulter counter analysis. The format is functional, cell-based. The settings on record: NCI-H460, 1 h. Summed up:
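NCI-H460 NSCLC cells in RPMI-1640 + 10% foetal calf serum; log-phase cells seeded in duplicate, drug added 24 h after seeding for 1 h, then counted (Coulter counter) 72 h later. IC50 = concentration giving 50% decrease in cell growth vs untreated control.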

Assay [2] has as its target T1, DNA topoisomerase 1 (Homo sapiens) (UniProt P11387).
T1 sequence (whole entry): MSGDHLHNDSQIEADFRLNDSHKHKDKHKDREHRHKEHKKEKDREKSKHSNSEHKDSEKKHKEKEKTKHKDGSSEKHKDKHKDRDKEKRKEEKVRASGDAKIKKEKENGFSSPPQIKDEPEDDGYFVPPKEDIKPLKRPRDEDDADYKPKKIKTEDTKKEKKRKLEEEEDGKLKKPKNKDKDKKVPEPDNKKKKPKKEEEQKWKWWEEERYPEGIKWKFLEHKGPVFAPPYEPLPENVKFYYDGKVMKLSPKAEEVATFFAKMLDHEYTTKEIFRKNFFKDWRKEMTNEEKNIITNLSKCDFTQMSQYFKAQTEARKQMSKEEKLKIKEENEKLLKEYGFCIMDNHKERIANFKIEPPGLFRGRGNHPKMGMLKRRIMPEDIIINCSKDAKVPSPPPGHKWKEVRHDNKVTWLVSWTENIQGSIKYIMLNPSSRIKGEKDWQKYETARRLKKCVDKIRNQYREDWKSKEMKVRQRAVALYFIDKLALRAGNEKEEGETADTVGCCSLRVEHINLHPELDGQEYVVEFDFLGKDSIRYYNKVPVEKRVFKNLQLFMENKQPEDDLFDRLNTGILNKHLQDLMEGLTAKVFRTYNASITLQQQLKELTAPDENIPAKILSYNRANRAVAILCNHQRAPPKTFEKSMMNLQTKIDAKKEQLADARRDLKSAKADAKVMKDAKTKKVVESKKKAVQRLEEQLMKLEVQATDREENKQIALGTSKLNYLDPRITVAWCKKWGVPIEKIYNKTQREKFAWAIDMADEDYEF
As to the kind of experiment: Stimulation of human recombinant DNA topoisomerase 1-mediated 751-bp BamHI-EcoRV fragment of SV40 DNA cleavage at 1 to 50 uM after 30 mins by polyacrylamide gel-electrophoresis. Summed up:
(§1)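 Gel-purified 751-bp BamHI–EcoRV SV40 DNA fragment, uniquely 3'-end labeled (10,000 cpm/sample), incubated with full-length human recombinant topoisomerase I in 10 mM Tris–HCl pH 7.6, 150 mM KCl, 5 mM MgCl2, 0.1 mM DTT, 30 min, 37 °C. Stopped with 0.5% SDS plus 0.3 mg/mL proteinase K (45 min, 42 °C); products resolved on denaturing 8% polyacrylamide/TBE gel.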

The subject of assay [3] is NCI-H460. As to the kind of experiment: Antiproliferative activity against human NCI-H460 cells after 72 hrs by coulter counter analysis. The settings on record: NCI-H460, 72 h. The format is functional, cell-based. A digest of the protocol:
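NCI-H460 cells grown in RPMI-1640 with 10% foetal calf serum; log-phase cells seeded in duplicate, exposed 24 h post-seeding for 72 h continuously, counted by Coulter counter at end of exposure. IC50 taken as concentration halving cell growth relative to untreated control.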

The target of assay [4] is T1, DNA topoisomerase 1 (Homo sapiens). Kind of assay: Stimulation of human recombinant DNA topoisomerase 1-mediated 751-bp BamHI-EcoRV fragment of SV40 DNA cleavage at 100 uM after 30 mins by polyacrylamide gel-electrophoresis. A digest of the protocol:
as §1

For the compound `COc1cc(-c2[nH]c(=O)c3[nH]c4cc(O)c(OC)cc4c3c2-c2ccc(O)c(OC)c2)ccc1O`, 60.8 µM corresponded to half-maximal inhibition with NCI-H460 [1] (IC50). The result in assay [2] was inactive.

With `CCc1c2c(nc3ccc(O)cc13)-c1cc3c(c(=O)n1C2)COC(=O)[C@]3(O)CC`, the outcome in assay [2] was Active.

Consider `COc1cc(-c2c3n(c(=O)c4c2c2cc(OC)c(O)cc2n4C)COc2cc(O)c(OC)cc2-3)ccc1O`, for which the IC50 in the assay on NCI-H460 [1] stood at 4.02 µM; in the assay with NCI-H460 [3], 0.35 µM. For the same compound, in assay [4], the result was Active.

`COc1cc2c3c(-c4ccc(OC(C)C)c(OC)c4)c(-c4ccc(OC(C)C)c(OC)c4)[nH]c(=O)c3n(Cc3ccccc3)c2cc1OCc1ccccc1` returned a concentration for half-maximal inhibition (IC50) in the assay with NCI-H460 [1] greater than 150 µM. The outcome in assay [2] was inactive.

On to `COc1cc(-c2[nH]c(=O)c3c(c2-c2ccc(O)c(OC)c2)c2ccccc2n3C)ccc1O`, for which half-maximal inhibition with NCI-H460 [1] (IC50) was put at 60.8 µM.

On to `CC[C@@]1(O)C(=O)OCc2c1cc1n(c2=O)Cc2cc3c(CN(C)C)c(O)ccc3nc2-1` [TOPOTECAN], for which the half-inhibitory concentration (IC50) in the assay with NCI-H460 [1] came out at 1.75 µM; with NCI-H460 [3] it was 0.016 µM.

Turning to `COc1cc(-c2[nH]c(=O)c3c(c2-c2ccc(O)c(OC)c2)c2cc(OC)c(O)cc2n3Cc2ccccc2)ccc1O`, in the assay on NCI-H460 [1], the IC50 came out at 119 µM. Moreover, the result in assay [2] was inactive.

In turn, `COc1cc(-c2[nH]c(=O)c3[nH]c4cc(OC)c(O)cc4c3c2-c2ccc(O)c(OC)c2)ccc1O` returned an IC50 with NCI-H460 [1] of 60.8 µM.

On to `COc1cc(-c2c3c4cc(OC)c(O)cc4oc(=O)c3n3ccc4cc(O)c(OC)cc4c23)ccc1O` [LAMELLARIN D], for which the IC50 with NCI-H460 [1] was found to be 0.066 µM; in the assay on NCI-H460 [3], 0.003 µM. Moreover, the result in assay [2] was Active.

`COc1cc(-c2[nH]c(=O)c3c(c2-c2ccc(OC(C)C)c(OC)c2)c2ccccc2n3C)ccc1OC(C)C` came in with a concentration for half-maximal inhibition (IC50) in the assay on NCI-H460 [1] of 60.8 µM.

On to `Cn1c2ccccc2c2cc3n(c(=O)c21)COc1ccccc1-3`, for which, in the assay with NCI-H460 [1], the IC50 was found to be 118 µM.
